Activity calls are given as the source filed them.
What was measured:
[1] = target: T1, Neuronal acetylcholine receptor; alpha4/beta2 (Homo sapiens, UniProt P17787+P43681); assay: Antagonist activity at human alpha4beta2 nAChR expressed in SH-EP1 cells assessed as inhibition of carbamylcholine induced 86Rb+ ion efflux preincubated for 10 mins prior to carbamylcholine-induction measured after 5 mins by flip-plate technique; assay type: functional, cell-based
Method in brief: (§1)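 SH-EP1 human epithelial cells stably transfected with separate human α4 and β2 subunit cDNAs express a mixed population of high-sensitivity (2:3 α4:β2) and low-sensitivity (3:2) α4β2-nAChRs. Cells were kept at low passage (1−26 from frozen stocks). Function was read as 86Rb+ ion flux.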

[2] = target: T1, Neuronal acetylcholine receptor; alpha4/beta2; assay: Agonist activity at human high sensitive and low sensitive alpha4beta2 nAChR expressed in SH-EP1 cells assessed as 86Rb+ ion efflux by flip-plate technique relative to sazetidine-A; assay type: functional, cell-based
Method in brief: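 SH-EP1-hα4β2 cells (stably transfected human α4 and β2, low passage 1−26) express mixed high- and low-sensitivity α4β2-nAChRs. Efficacy was measured by 86Rb+ flux on this mixed population. High-sensitivity efficacy was extrapolated by defining a reference agonist as 100% full agonist at the HS receptor.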

[3] = target: T2, Neuronal acetylcholine receptor; alpha3/beta4 (Rattus norvegicus, UniProt P04757+P12392); assay: Displacement of [3H] epibatidine from rat alpha3beta4 nAChR expressed in HEK293 cells by liquid scintillation counting; assay type: cell-based
[4] = target: T3, Neuronal acetylcholine receptors; alpha-3/beta-4, alpha-5, beta-2 (Homo sapiens) (UniProt P17787+P30926+P32297+P30532); assay: Antagonist activity at alpha3beta4alpha5beta2 in human SH-SY5Y cells at 10 uM by 86Rb+ flux assay; assay type: functional, cell-based
Method in brief: (§2)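 Human neuroblastoma SH-SY5Y cells endogenously express α3β4* nAChRs (α3, β4, probably α5, sometimes β2); their α7 receptors give no signal under these conditions. Cells were kept at low passage (1−26 from frozen stocks). Function was read as 86Rb+ efflux, with agonist and antagonist modes tested up to 10 μM.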

[5] = target: T3, Neuronal acetylcholine receptors; alpha-3/beta-4, alpha-5, beta-2 (Homo sapiens); assay: Agonist activity at alpha3beta4alpha5beta2 in human SH-SY5Y cells at 10 uM by 86Rb+ flux assay; assay type: functional, cell-based; method in brief: as §2
[6] = target: T1, Neuronal acetylcholine receptor; alpha4/beta2; assay: Antagonist activity at human high sensitive and low sensitive alpha4beta2 nAChR expressed in SH-EP1 cells assessed as inhibition of carbamylcholine induced 86Rb+ ion efflux preincubated for 10 mins prior to carbamylcholine-induction measured after 5 mins by flip-plate technique relative to control; assay type: functional, cell-based; method in brief: as §1
[7] = target: T4, Acetylcholine receptor; alpha1/beta1/delta/gamma (Homo sapiens) (UniProt P02708+P07510+P11230+Q07001); assay: Agonist activity at human alpha1beta1gammadelta nAChR expressed in TE671/RD cells at 10 uM by 86Rb+ flux assay; assay type: functional, cell-based
Method in brief: (§3)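 Human clonal TE671/RD cells endogenously express muscle-type α1*-nAChRs (α1, β1, γ, δ). Cells were kept at low passage (1−26 from frozen stocks). Function was read as 86Rb+ efflux, with agonist and antagonist modes tested up to 10 μM.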

[8] = target: T1, Neuronal acetylcholine receptor; alpha4/beta2; assay: Partial agonist activity at human high sensitive alpha4beta2 nAChR expressed in SH-EP1 cells assessed as 86Rb+ ion efflux by flip-plate technique relative to sazetidine-A; assay type: functional, cell-based
Method in brief: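 86Rb+ ion flux in SH-EP1 cells stably transfected with separate human α4 and β2 subunit cDNAs, expressing a mixture of high- and low-sensitivity α4β2 nAChRs. Cells kept at low passage (1−26). Efficacy at the HS form extrapolated relative to a reference agonist defined as a 100% full agonist.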

[9] = target: T5, Neuronal acetylcholine receptor; alpha4/beta2 (Rattus norvegicus, UniProt P09483+P12390); assay: Displacement of [3H] epibatidine from rat alpha4beta2 nAChR expressed in HEK293 cells by liquid scintillation counting; assay type: cell-based
[10] = target: T1, Neuronal acetylcholine receptor; alpha4/beta2; assay: Agonist activity at human alpha4beta2 nAChR expressed in SH-EP1 cells assessed as 86Rb+ ion efflux after 9.5 mins by flip-plate technique; assay type: functional, cell-based; method in brief: as §1
[11] = species on record: Rattus norvegicus; assay: Selectivity ratio of Ki for rat alpha3beta4 to Ki for rat alpha4beta2
Method in brief: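 Ki values from [3H]epibatidine competition binding at heterologously expressed rat nAChR subtypes, using the PDSP protocol; selectivity taken as the α3β4/α4β2 Ki ratio.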

[12] = Drug uptake in BALB/cJ mouse brain at 3 mg/kg after 15 mins; assay type: ADME, organism-based; set-up: dose 3 mg/kg; conditions: read-out: Drug uptake
[13] = target: T4, Acetylcholine receptor; alpha1/beta1/delta/gamma (Homo sapiens); assay: Antagonist activity at human alpha1beta1gammadelta nAChR expressed in TE671/RD cells at 10 uM by 86Rb+ flux assay; assay type: functional, cell-based; method in brief: as §3
[14] = target: T5, Neuronal acetylcholine receptor; alpha4/beta2; assay: Displacement of [3H] epibatidine from rat alpha4beta2* nAChR in rat forebrain by liquid scintillation counting
[15] = Drug uptake in BALB/cJ mouse brain at 1 mg/kg after 15 mins; assay type: ADME, organism-based; set-up: dose 1 mg/kg; conditions: read-out: Drug uptake
[16] = target: Neuronal acetylcholine receptor; alpha4/beta4 (Rattus norvegicus, UniProt P09483+P12392); assay: Displacement of [3H] epibatidine from rat alpha4beta4 nAChR by beta scintillation counting; assay type: protein-complex assay
[17] = target: Neuronal acetylcholine receptor; alpha2/beta4 (Rattus norvegicus, UniProt P12389+P12392); assay: Displacement of [3H] epibatidine from rat alpha2beta4 nAChR by beta scintillation counting; assay type: protein-complex assay
[18] = target: Neuronal acetylcholine receptor; alpha2/beta2 (Rattus norvegicus, UniProt P12389+P12390); assay: Displacement of [3H] epibatidine from rat alpha2beta2 nAChR by beta scintillation counting; assay type: protein-complex assay
[19] = target: T5, Neuronal acetylcholine receptor; alpha4/beta2; assay: Displacement of [3H] epibatidine from rat alpha4beta2 nAChR by beta scintillation counting; assay type: protein-complex assay
[20] = target: T5, Neuronal acetylcholine receptor; alpha4/beta2; assay: Displacement of [3H] epibatidine from rat alpha4beta2* nAChR in rat forebrain by beta scintillation counting
[21] = target: Neuronal acetylcholine receptor; alpha3/beta2 (Rattus norvegicus, UniProt P04757+P12390); assay: Displacement of [3H] epibatidine from rat alpha3beta2 nAChR by beta scintillation counting; assay type: protein-complex assay
[22] = target: T2, Neuronal acetylcholine receptor; alpha3/beta4; assay: Displacement of [3H] epibatidine from rat alpha3beta4 nAChR by beta scintillation counting; assay type: protein-complex assay
[23] = target: Neuronal acetylcholine receptor subunit alpha-7 (Homo sapiens) (UniProt P36544); assay: Displacement of [3H]epibatidine from human alpha7 nAChR expressed in SH-EP1 cells at 10 uM by beta scintillation counting; assay type: cell-based
Method in brief: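 Membranes from SH-EP1 cells heterologously expressing human α7 nAChRs; test ligand at 10 μM competing with 10 nM [3H]epibatidine; protocol similar to the PDSP one.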

T1 sequence (P17787 whole entry): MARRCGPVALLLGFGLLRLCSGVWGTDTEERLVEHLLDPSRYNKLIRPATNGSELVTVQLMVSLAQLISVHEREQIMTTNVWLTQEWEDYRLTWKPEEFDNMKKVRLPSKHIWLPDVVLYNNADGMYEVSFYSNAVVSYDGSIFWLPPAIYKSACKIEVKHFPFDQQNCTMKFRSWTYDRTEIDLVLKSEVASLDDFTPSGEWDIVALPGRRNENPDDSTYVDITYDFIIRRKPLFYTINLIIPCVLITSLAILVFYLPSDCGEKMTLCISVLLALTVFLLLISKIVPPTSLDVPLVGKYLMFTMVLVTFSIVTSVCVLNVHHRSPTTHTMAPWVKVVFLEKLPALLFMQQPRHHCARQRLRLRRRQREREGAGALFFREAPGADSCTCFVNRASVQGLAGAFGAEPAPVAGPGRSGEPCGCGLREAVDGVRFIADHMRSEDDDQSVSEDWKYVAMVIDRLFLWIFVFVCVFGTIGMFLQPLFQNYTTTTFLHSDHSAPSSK
T1 sequence (P43681 whole entry): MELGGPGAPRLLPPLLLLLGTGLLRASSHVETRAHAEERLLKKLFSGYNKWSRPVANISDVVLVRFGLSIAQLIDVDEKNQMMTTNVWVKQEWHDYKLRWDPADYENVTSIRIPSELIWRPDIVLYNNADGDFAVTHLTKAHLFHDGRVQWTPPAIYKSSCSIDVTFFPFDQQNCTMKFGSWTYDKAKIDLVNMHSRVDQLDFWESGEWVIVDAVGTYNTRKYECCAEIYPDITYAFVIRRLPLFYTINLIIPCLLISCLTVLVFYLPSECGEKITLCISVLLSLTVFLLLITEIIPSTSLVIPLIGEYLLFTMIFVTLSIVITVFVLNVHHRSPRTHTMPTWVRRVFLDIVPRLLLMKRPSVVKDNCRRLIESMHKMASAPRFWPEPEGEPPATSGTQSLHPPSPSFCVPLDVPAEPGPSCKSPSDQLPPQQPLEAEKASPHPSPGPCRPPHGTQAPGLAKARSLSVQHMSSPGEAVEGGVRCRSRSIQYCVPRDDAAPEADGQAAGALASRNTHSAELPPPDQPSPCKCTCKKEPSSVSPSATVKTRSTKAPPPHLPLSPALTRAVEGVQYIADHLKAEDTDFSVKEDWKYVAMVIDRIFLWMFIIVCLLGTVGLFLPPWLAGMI
T3 sequence (P17787 whole entry, looked up): as the sequence (P17787 whole entry) above
T3 sequence (P30532 whole entry, looked up): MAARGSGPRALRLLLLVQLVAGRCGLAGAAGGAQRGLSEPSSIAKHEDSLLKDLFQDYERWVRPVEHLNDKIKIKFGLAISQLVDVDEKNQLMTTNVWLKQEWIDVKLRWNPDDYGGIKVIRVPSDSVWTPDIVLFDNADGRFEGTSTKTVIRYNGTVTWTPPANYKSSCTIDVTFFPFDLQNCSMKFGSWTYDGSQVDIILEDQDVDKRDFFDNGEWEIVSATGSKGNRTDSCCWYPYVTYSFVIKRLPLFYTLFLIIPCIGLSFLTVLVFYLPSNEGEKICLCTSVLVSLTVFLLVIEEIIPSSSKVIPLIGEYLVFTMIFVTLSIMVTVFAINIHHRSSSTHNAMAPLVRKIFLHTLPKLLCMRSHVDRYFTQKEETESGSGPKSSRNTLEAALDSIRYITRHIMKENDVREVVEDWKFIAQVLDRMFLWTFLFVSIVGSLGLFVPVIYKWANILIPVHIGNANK
T3 sequence (P30926 whole entry, looked up): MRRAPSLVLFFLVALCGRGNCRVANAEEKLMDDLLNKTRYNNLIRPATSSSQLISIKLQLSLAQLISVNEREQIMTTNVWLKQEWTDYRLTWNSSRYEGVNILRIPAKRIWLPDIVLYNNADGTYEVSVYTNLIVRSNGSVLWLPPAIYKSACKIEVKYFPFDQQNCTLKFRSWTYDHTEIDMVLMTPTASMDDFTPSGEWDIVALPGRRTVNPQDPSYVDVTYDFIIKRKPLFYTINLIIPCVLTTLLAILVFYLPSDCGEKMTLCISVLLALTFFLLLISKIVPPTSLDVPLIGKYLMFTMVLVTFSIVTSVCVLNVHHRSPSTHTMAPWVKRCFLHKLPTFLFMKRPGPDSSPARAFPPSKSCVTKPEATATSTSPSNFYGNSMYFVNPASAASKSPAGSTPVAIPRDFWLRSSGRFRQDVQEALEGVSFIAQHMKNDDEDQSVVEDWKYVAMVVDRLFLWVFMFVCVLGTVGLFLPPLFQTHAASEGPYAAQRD
T3 sequence (P32297 whole entry, looked up): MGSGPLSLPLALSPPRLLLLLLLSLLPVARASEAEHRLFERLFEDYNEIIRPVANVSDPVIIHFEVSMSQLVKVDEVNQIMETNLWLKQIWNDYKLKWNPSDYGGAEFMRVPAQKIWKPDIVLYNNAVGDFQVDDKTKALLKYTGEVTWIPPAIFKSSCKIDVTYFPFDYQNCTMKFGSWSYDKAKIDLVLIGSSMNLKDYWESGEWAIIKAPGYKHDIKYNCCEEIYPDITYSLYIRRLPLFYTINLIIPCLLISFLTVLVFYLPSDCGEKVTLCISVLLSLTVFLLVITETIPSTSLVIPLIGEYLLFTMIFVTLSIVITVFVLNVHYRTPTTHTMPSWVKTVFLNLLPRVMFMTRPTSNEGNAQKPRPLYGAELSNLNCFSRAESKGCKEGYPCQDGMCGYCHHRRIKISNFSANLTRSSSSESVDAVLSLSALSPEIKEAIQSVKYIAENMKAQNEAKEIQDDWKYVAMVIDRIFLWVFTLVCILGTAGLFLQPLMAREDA
Chain of Neuronal acetylcholine receptor; alpha3/beta2 (P04757 whole entry): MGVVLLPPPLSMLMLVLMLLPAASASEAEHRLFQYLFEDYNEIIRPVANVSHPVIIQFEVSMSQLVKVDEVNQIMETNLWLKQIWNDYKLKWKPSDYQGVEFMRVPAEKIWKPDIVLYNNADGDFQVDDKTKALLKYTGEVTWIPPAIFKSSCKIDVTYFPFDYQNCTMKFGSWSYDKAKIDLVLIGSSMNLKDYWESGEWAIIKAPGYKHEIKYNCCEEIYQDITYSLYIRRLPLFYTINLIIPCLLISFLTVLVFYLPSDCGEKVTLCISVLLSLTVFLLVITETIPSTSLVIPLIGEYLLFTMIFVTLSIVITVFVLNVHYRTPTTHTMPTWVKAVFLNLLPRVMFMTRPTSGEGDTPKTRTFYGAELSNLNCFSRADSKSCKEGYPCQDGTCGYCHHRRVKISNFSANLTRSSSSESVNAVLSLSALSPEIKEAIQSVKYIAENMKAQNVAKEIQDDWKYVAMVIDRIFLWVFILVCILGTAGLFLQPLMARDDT
Chain of Neuronal acetylcholine receptor; alpha3/beta2 (P12390 whole entry): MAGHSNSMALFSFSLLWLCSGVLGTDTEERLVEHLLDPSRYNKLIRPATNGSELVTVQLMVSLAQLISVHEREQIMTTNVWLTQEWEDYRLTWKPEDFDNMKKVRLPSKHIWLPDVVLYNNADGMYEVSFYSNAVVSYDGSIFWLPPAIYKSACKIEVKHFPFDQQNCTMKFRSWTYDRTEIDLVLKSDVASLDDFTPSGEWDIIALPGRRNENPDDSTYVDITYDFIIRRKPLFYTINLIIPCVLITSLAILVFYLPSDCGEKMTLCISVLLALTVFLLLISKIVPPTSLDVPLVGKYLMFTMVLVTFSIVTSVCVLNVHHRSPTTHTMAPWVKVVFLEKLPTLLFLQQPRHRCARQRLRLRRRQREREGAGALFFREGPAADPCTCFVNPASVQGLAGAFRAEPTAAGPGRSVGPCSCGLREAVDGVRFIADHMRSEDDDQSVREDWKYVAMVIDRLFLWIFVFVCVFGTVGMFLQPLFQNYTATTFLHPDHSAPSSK
T2 sequence (P04757 whole entry): as the sequence (P04757 whole entry) above
T2 sequence (P12392 whole entry): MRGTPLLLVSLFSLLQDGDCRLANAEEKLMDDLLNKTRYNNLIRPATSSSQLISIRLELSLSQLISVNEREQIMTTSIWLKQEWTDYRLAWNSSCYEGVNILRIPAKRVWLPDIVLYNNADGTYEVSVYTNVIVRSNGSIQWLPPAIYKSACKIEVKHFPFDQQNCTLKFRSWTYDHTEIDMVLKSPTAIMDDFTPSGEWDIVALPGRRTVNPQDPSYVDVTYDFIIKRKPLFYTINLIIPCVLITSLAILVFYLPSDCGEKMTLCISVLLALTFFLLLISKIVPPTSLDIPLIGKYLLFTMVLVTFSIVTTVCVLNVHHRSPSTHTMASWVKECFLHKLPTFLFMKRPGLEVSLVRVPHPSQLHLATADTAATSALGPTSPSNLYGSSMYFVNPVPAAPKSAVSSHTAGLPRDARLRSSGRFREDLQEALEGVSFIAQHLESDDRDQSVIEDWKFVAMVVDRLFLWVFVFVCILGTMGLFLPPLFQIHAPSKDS
T5 sequence (P09483 whole entry): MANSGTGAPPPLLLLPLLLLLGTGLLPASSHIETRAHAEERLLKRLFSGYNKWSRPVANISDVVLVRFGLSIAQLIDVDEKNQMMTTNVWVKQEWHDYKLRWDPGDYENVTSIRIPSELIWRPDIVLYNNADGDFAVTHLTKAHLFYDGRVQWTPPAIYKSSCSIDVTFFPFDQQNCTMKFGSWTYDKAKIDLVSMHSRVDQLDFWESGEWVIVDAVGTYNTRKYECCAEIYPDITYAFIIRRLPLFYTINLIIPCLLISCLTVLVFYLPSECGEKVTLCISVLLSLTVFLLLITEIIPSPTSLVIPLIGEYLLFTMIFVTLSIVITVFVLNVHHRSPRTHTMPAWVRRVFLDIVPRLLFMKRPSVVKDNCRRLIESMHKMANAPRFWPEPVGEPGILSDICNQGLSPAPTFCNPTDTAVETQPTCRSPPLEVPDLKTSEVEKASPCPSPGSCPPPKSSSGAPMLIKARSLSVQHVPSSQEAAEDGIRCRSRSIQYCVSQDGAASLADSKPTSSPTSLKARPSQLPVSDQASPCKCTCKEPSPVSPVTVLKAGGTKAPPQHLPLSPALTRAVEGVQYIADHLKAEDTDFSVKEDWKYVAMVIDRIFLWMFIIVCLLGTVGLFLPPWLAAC
T5 sequence (P12390 whole entry): as the sequence (P12390 whole entry) above
Chain of Neuronal acetylcholine receptor; alpha4/beta4 (P09483 whole entry): as the sequence (P09483 whole entry) above
Chain of Neuronal acetylcholine receptor; alpha4/beta4 (P12392 whole entry): as the sequence (P12392 whole entry) above

| SMILES | IC50 [1] | Efficacy [2] | Activity [4] | Activity [5] | Efficacy [6] | Activity [7] | Efficacy [8] | EC50 [10] | Ratio Ki [11] | Activity [13] | Ki [16] | Ki [17] | Ki [18] | Ki [19] | Ki [20] | Ki [21] | Ki [22] | further results |
| --- | --- | --- | --- | --- | --- | --- | --- | --- | --- | --- | --- | --- | --- | --- | --- | --- | --- | --- |
| OCCCCC#Cc1cncc(OC[C@@H]2CCN2)c1 | 4.8 nM | 55% | inactive | inactive | 63% | inactive | 100% | 5.8 nM | 24000 | inactive | – | – | – | – | – | – | – | Ki [3]: 1000 nM; Ki [9]: 0.4 nM; concentration at 0.25 h [12]: 10 ng/g; Ki [14]: 0.9 nM; concentration at 0.25 h [15]: 3 ng/g |
| O=C(OCC[C@H]1C[C@@H]1c1cncc(OC[C@@H]2CCN2)c1)N1CCCC1 | 48.5 nM | 23% | inactive | inactive | 84% | inactive | 69% | 44.4 nM | > 100000 | inactive | 162 nM | 2330 nM | 1.5 nM | 0.8 nM | 4 nM | 21.5 nM | > 10000 nM | %max [23]: 30% |
| CN1CCC[C@H]1c1cccnc1 | – | – | inactive | inactive | – | inactive | – | – | – | inactive | – | – | – | – | – | – | – | – |
| O=C(NC1CC1)OCC[C@H]1C[C@@H]1c1cncc(OC[C@@H]2CCN2)c1 | 19.6 nM | 27% | inactive | inactive | 82% | inactive | 80% | 23.3 nM | > 100000 | inactive | 234 nM | 720 nM | 0.9 nM | 0.7 nM | 2.4 nM | 16 nM | > 10000 nM | – |
| O=C(Nc1ccccc1)OCC[C@H]1C[C@@H]1c1cncc(OC[C@@H]2CCN2)c1 | 50.2 nM | 24% | inactive | inactive | 87% | inactive | 78% | 48.9 nM | 14800 | inactive | 551 nM | 241 nM | 1.2 nM | 0.6 nM | 5.9 nM | 24.4 nM | 8850 nM | – |
| OCC[C@@H]1C[C@H]1c1cncc(OC[C@@H]2CCN2)c1 | 50.9 nM | 10% | inactive | inactive | 69% | inactive | 65% | 34.6 nM | 1500 | inactive | 29 nM | 65 nM | 0.5 nM | 0.7 nM | 3.7 nM | 17 nM | 1040 nM | – |
| COCC[C@@H]1C[C@H]1c1cncc(OC[C@@H]2CCN2)c1 | 50.4 nM | 8% | inactive | inactive | 75% | inactive | 62% | 43.1 nM | > 16700 | inactive | 96.5 nM | 405 nM | 0.5 nM | 0.6 nM | 6.2 nM | 20 nM | > 10000 nM | – |
| CN(C)C(=O)OCC[C@H]1C[C@@H]1c1cncc(OC[C@@H]2CCN2)c1 | 19.1 nM | 15% | inactive | inactive | 85% | inactive | 71% | 18.2 nM | > 100000 | inactive | 281 nM | 261 nM | 0.3 nM | 0.4 nM | 2.1 nM | 15 nM | > 10000 nM | – |
